Pyk2 oligo antag: antagonists of Pyk2 self-association, primary screen, Q293 cells, FERM NanoBiT luminescence, HTS. z-score (the deposit names both 25 µM and 10 µM). hits give low values. hit rate 0.83% among 99,000. AID 1347419, 2020;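 active = Z-score of -3 or lower, scaled per plate to the spread of control and sample wells; inactive = z-score above -3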;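 note: negative z-score means lost luminescence so less FERM oligomerization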
Cav3 T inh: Cav3.2 calcium influx blockers – cell-based, Fluo-4 calcium fluorescence, FDSS, MLSMR library, primary screen; B-score at 10 µM; AID 449739, 2010; Cav3.2-expressing cells; hits give low values; hit rate 4% among 100,000;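 active = single-dose well whose peak fluorescence ratio is a statistical outlier from its plate by either plate-standardised score or position-corrected B-score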
Measles CPE: compounds protecting cells from measles virus cytopathic effect, primary screen, measles RdRp inhibitor project, single point, MLSMR library, absorbance. protection (pct of control), % at 4 µM. AID 841, 2007. Measles virus-infected cells, CPE protection. hit rate 1.5% among 140,000; in the data active = protection mostly above about 24%, no sharp cut-off; inactive = mostly below about 26%
Phagocytosis inh: inhibitors of macrophage phagocytosis, primary screen, imaging, J774A.1 cells, IgG beads | J774A.1 macrophage IgG-bead phagocytosis | inhibition, % at 5 µM | hit rate 0.07% among 110,000 | AID 1029, 2008;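 active = inhibition above the mean of the plate negative controls plus 5 SD, cut at about 13% in these data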;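 note: phagocytic index as fraction of beads internalized from green versus red external bead signal; plate controls were DMSO negative control for no effect and cytochalasin-D positive control for full effect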
DAT uptake mod: changed hDAT dopamine uptake under cocaine IC80, either direction, primary screen, cocaine antagonist project, cell-based, LLC-PK1 hDAT, [14C]-dopamine uptake, MLSMR; Sodium-dependent dopamine transporter (Homo sapiens), Q01959; LLC-PK1 hDAT cells, [14C]-dopamine uptake with cocaine IC80; actives deviate in either direction; B-score at 10 µM; hit rate 1.3% among 110,000;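 active = Z score or B-score, a plate-position-corrected score, falls beyond the plate's 99.7% confidence bounds, in either direction; inactive = both scores lie inside the 99.7% bounds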;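 note: scored against the spread of the other compound wells on the same plate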
Target sequence (Q01959 whole entry, looked up): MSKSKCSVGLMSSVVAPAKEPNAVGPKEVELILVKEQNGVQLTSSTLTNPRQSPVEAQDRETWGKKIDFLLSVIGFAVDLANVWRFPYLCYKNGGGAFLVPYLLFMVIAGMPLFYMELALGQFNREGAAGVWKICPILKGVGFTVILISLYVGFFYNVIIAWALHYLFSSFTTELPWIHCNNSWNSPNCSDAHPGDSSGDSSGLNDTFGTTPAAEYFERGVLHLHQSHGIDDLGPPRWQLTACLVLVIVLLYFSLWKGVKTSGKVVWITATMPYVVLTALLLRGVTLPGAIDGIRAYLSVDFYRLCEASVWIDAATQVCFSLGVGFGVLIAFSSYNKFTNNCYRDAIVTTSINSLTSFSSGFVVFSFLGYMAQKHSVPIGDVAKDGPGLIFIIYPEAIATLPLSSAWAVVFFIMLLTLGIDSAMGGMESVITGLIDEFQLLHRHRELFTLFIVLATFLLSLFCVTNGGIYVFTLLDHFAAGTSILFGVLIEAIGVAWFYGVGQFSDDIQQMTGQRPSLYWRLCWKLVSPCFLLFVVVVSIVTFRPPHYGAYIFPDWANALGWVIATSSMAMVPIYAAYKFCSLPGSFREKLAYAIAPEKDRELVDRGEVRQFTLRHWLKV
HIV Rev-RRE inh: HIV-1 Rev-RRE binding inhibitors, primary screen, biochemical, FRET, protein-RNA interaction | Rev peptide-RRE RNA binding | inhibition, % at 8 µM | hit rate 0.79% among 97,000 | AID 704, 2007;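 active = inhibition above the screen-wide mean plus 3 SD, cut at about 35% in these data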;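 note: 0% = median DMSO wells and 100% = median Neomycin B control wells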
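assay system = Cy5-tagged RRE RNA duplex with fluorescein-tagged Rev peptide | incubation = 5 + 15 min at 25 °C | also added = labelled Rev peptide | measure = % inhibition of FRET ratio versus controls | benchmarks = DMSO wells as 0% and neomycin B wells as 100% inhibition | measured by = FRET fluorescence readout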
* marks the source's active call; other numbers are inactive results; / = not tested or not shown; [ ] = another dose, or the depositor's remark. Shown are actives, neighbours in structure and some others; about 5.9% of the full set was active somewhere.

SMILES | Pyk2 oligo antag | Cav3 T inh | Measles CPE | Phagocytosis inh | DAT uptake mod | HIV Rev-RRE inh
CCOc1ccc(-c2nc(N)ncc2Oc2cccc(OC)c2)c(O)c1 | -3.2* | 0.7 | 5 | 2 | 0.39 | 18
O=C(NCc1ccccc1)c1cc(-c2ccco2)on1 | -0.15 | 0.27 | 2 | -2 | -0.42 | 1
COc1ccc(CNC(=O)C/C(C)=N/NC(=O)C(c2ccccc2)c2ccccc2)cc1 | -0.2 | -4.2* | 8 | 1 | 1.9 | 0
CCN(c1nc(N)c(C(=O)N=C(N)N)nc1Cl)C(C)C | / | / | / | / | -0.4 | /
Cc1ccc(S(=O)(=O)/N=C(\Nc2cc(C)on2)c2ccc(Cl)cc2)cc1 | / | / | 6 | 4 | / | /
Cc1ccc(C(=O)CCC(=O)Nc2cccnc2)cc1C | 0.65 | 0.35 | 1 | 0 | -8.5* | 4
CCn1c(C)[n+](CCCS(=O)(=O)[O-])c2cc(Cl)c(Cl)cc21 | -0.36 | 1.5 | 8 | / | -0.7 | 0
CCOc1ccc(N(CC(=O)Nc2ccc(C)c(C)c2)S(=O)(=O)c2c(C)noc2C)cc1 | / | -4.9* | 5 | / | 0.015 | /
Cc1ccc(C2C(C#N)=C(N)SC(N)=C2C#N)c(C)c1 | -1.5 | 0.49 | 9 | 0 | 0.083 | /
CCCc1cc(-c2n[nH]c(=S)n2C(C)c2ccccc2)cs1 (stereo not given) | -0.11 | -4.6* | 16 | 0 | 0.56 | -1
CCN(CC)C(=O)Oc1ccc2c(=O)c(-c3ccc(OC)cc3)coc2c1 | -1.6 | -0.43 | 14 | 0 | -0.051 | 3
COC(=O)c1cccc(C23CC4(C2)[C@H](CN(Cc2cccnc2)[C@@H]4c2ccccc2)C3c2ccc(C(F)(F)F)cc2)c1 (stereo not given in full) | / | -0.72 | / | / | -0.76 | /
CCOCCCNC(=O)C(NC(=O)c1cnccn1)c1ccc(C)cc1 (stereo not given) | -0.05 | -1.7 | 9 | / | 0.039 | -4
O=C(c1cc2c(s1)CCCC2)N1CCN(Cc2ccc3c(c2)OCO3)CC1 | -0.73 | -3.9* | 22 | -1 | 0.52 | 13
O=C(/C=C/c1ccccc1)c1cc(Br)ccc(=O)c1O | -0.37 | -4.7 | 7 | 0 | -0.023 | 46*
CCc1ccc(-c2nc(CN3CCC(C(=O)NCc4ccccc4OC)CC3)c(C)o2)cc1 | -0.29 | -8.6* | / | 3 | 0.64 | 6
COc1ccc(NS(=O)(=O)c2cc(NC(=O)c3cccc(OCc4c(C)noc4C)c3)ccc2OC)cc1 | -0.47 | / | 9 | -1 | / | /
CCc1cc[n+](-c2nc([O-])sc2C=O)cc1 | -0.01 | -0.77 | 4 | 2 | -0.22 | 46*
O=C(CN1C(=O)C2C3C=CC(C3)C2C1=O)Nc1nc(SCc2ccc(Cl)cc2)n[nH]1 (stereo not given) | 0.43 | -8.3* | 6 | / | 0.36 | 8
Cc1ccc(-n2nnnc2SC(C)C(=O)Nc2ccc(Cl)cn2)cc1 (stereo not given) | -2.1 | -4.1* | 3 | 1 | -0.34 | /
O=C(CCNC(=O)Cn1ccc2ccccc2c1=O)NCCc1ccccc1Cl | / | / | 14 | 7 | / | /
COCCN(C(=O)Cc1cccs1)C(C(=O)NCc1ccc(OC)cc1)c1ccc(OC)cc1 (stereo not given) | 0.22 | 0.35 | 40* | 2 | -1.9 | 4
Cc1ccc2nc(CSc3nnc(Nc4ccccc4F)s3)cc(=O)n2c1 | / | / | 11 | -7 | / | /
Cc1ccc(C)c(NC(=S)NC(NC(=O)OCc2ccccc2)C(Cl)(Cl)Cl)c1 (stereo not given) | / | / | 10 | -5 | / | /
Cc1ccc(OCC(=O)N2CCN(c3nnc(-c4ccc(C)cc4)c4ccccc34)CC2)cc1 | -1.9 | -7.4* | 21 | 1 | 0.59 | 4
Cc1noc(C)c1COC(=O)CCCc1nc2ccccc2s1 | 0.94 | -0.23 | 3 | 0 | 2.1 | 7
Cc1cc(C)nc(NS(=O)(=O)c2ccc(N/C=C/C(=O)c3ccc(Cl)c(Cl)c3)cc2)n1 | / | / | 44* | -3 | / | /
CCOC(=O)c1ccc(CNC(=O)CSc2nnnn2-c2ccc(Cl)cc2)o1 | 1.7 | / | 43* | 0 | / | 9

Screens as filed in PubChem BioAssay.
